For assay [1], the target named is Cyclin-dependent kinase 2/cyclin A (Homo sapiens, UniProt P24941+P20248+P78396). Description: (§1) Inhibition of CDK2/Cyclin A2 in human HeLa cell extracts using histone H1 as substrate preincubated for 30 mins before substrate addition measured after 15 mins by autoradiography. Format: protein-complex assay. As to conditions: hela; call rule not given here. The method, boiled down: (§2)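 CDK2 immunoprecipitated (6 h, 4 °C) from 200 µg extract of HeLa cells seeded 24 h and then given 50 µg/ml etoposide in DMEM with 5% newborn calf serum for 12 h. After washing, kinase preincubated 30 min with 0–200 µM inhibitor.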

The target of assay [2] is Cyclin-dependent kinase 1/cyclin B1 (Homo sapiens, UniProt P06493+P14635). Description: (§3) Inhibition of CDK1/Cyclin B in human HeLa cell extracts using histone H1 as substrate preincubated for 30 mins before substrate addition measured after 15 mins by autoradiography. The conditions noted are these: hela. Type of assay: protein-complex assay. In outline:
(§4)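 HeLa cells seeded for 24 h, then given 80 nM paclitaxel in DMEM with 5% newborn calf serum for 12 h. 200 µg extract immunoprecipitated with anti-CDK1 antibody, 6 h at 4 °C, and washed.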

The subject of assay [3] is HeLa. The experiment in a line: Cell cycle arrest in human HeLa cells assessed as accumulation at G1/S phase at 6.25 uM after 72 hrs by DAPI staining-based FACS analysis (reference value: 86.27%). Type of assay: functional. In general terms: In flow cytometry, cells or beads pass a laser one at a time.
In assay [4] the target is Cyclin-dependent kinase 2/cyclin A (Homo sapiens, UniProt P24941). The assay is described as §1. Type of assay: protein-complex assay. In outline:
as §2

The target of assay [5] is Cyclin-dependent kinase 1/cyclin B1 (Homo sapiens, UniProt P06493). The description is as §3. Format: protein-complex assay. In outline:
as §4

Assay [6] concerns HeLa. Description: Cell cycle arrest in human HeLa cells assessed as accumulation at G2 phase at 6.25 uM after 72 hrs by DAPI staining-based FACS analysis (reference value: 13.73%). Format: functional.
For assay [7], the system named is HeLa. Description: Cell cycle arrest in human HeLa cells assessed as accumulation at G2 phase at 12.5 uM after 72 hrs by DAPI staining-based FACS analysis (reference value: 13.73%). Format: functional.
In assay [8] the test system is HeLa. Description: Cell cycle arrest in human HeLa cells assessed as accumulation at G1/S phase at 12.5 uM after 72 hrs by DAPI staining-based FACS analysis (reference value: 86.27%). Format: functional.

SMILES strings stand for the structures.

Sequence of Cyclin-dependent kinase 1/cyclin B1 (Homo sapiens, UniProt P06493+P14635) (P06493 whole entry): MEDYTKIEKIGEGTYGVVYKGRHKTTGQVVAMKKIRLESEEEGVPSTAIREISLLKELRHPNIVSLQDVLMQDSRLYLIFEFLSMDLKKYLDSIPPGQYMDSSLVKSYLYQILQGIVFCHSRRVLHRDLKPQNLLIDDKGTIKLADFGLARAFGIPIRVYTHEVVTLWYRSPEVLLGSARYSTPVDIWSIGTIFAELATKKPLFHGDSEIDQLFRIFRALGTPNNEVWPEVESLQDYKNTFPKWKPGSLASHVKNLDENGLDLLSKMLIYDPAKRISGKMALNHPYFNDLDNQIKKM
Sequence of Cyclin-dependent kinase 1/cyclin B1 (Homo sapiens, UniProt P06493+P14635) (P14635 whole entry): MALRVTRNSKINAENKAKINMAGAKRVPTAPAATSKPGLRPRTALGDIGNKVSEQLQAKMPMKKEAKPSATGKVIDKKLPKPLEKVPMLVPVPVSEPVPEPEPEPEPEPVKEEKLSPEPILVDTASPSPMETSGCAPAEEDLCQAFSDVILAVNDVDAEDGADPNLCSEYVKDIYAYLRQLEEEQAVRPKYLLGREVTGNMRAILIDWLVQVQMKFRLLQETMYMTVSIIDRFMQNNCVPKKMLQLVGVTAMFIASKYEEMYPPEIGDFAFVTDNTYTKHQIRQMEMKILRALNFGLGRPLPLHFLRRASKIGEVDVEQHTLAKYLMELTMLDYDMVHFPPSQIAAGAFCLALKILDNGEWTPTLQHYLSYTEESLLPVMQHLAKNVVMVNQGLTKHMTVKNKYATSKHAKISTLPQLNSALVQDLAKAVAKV
Sequence of Cyclin-dependent kinase 1/cyclin B1 (Homo sapiens, UniProt P06493) (P06493 whole entry): as the sequence (P06493 whole entry) above
Sequence of Cyclin-dependent kinase 1/cyclin B1 (Homo sapiens, UniProt P06493) (P14635 whole entry, further chain): as the sequence (P14635 whole entry) above

What is called IC50 is the point on the concentration scale where inhibition reaches its midpoint. A high value points to a need for much substance. As to `N#Cc1c(-c2cccc(Br)c2)n([C@H]2O[C@@H](CO)[C@@H](O)[C@@H]2O)c2ncnc(N)c12`, the 50% inhibitory concentration (IC50) entry in assay [1] and in assay [2] was “Not Active” throughout.

Consider `COc1ccc(-c2c(C(N)=O)c3c(N)ncnc3n2[C@H]2O[C@@H](CO)[C@@H](O)[C@@H]2O)cc1`, for which the IC50 entry in assay [1] and in assay [2] was “Not Active” in each case.

As to `NC(=O)c1c(-c2ccco2)n([C@H]2O[C@@H](CO)[C@@H](O)[C@@H]2O)c2ncnc(N)c12`, the IC50 entry in assay [1] and in assay [2] was “Not Active” in each case.

Consider `NC(=O)c1c(-c2ccc(Br)s2)n([C@H]2O[C@@H](CO)[C@@H](O)[C@@H]2O)c2ncnc(N)c12`, for which the IC50 result in assay [1] and in assay [2] was “Not Active” in each case.

For the compound `Cc1ccc(-c2c(C(N)=O)c3c(N)ncnc3n2[C@H]2O[C@@H](CO)[C@@H](O)[C@@H]2O)cc1`, the half-maximal inhibitory concentration (IC50) entry in assay [1] and in assay [2] was “Not Active” each time.

Consider `Cc1ccc(-c2c(C#N)c3c(N)ncnc3n2[C@H]2O[C@@H](CO)[C@@H](O)[C@@H]2O)cc1`, for which the IC50 entry in assay [1] and in assay [2] was “Not Active” in each case.

`N#Cc1c(-c2ccco2)n([C@H]2O[C@@H](CO)[C@@H](O)[C@@H]2O)c2ncnc(N)c12`: the Activity in the assay on HeLa [3] amounted to 85.13%; in the assay on HeLa [6] it was 14.87%; in the assay on HeLa [7] it was 7.26%; with HeLa [8], 92.74%. Moreover, the IC50 is 4.8 µM in assay [4] and over 100 µM in assay [5].

As for `COc1ccc(-c2c(C#N)c3c(N)ncnc3n2[C@H]2O[C@@H](CO)[C@@H](O)[C@@H]2O)cc1`, the IC50 result in assay [1] and in assay [2] was “Not Active” in each case.

With `NC(=O)c1c(-c2ccc(Br)cc2)n([C@H]2O[C@@H](CO)[C@@H](O)[C@@H]2O)c2ncnc(N)c12`, the IC50 result in assay [1] and in assay [2] was “Not Active” throughout.

As to `N#Cc1c(-c2ccc(Br)cc2)n([C@H]2O[C@@H](CO)[C@@H](O)[C@@H]2O)c2ncnc(N)c12`, the IC50 entry in assay [1] and in assay [2] was “Not Active” each time.

In the case of `N#Cc1c(-c2ccc[nH]2)n([C@H]2O[C@@H](CO)[C@@H](O)[C@@H]2O)c2ncnc(N)c12`, the IC50 result in assay [1] and in assay [2] was “Not Active” each time.

For the compound `NC(=O)c1c(-c2cccs2)n([C@H]2O[C@@H](CO)[C@@H](O)[C@@H]2O)c2ncnc(N)c12`, the IC50 entry in assay [1] and in assay [2] was “Not Active” each time.

For the compound `N#Cc1c(-c2ccc(Br)s2)n([C@H]2O[C@@H](CO)[C@@H](O)[C@@H]2O)c2ncnc(N)c12`, the Activity in the assay with HeLa [3] was 86.83%; in the assay with HeLa [6], 13.17%; in the assay on HeLa [7], 0.22%; in the assay with HeLa [8] it was 99.79%. Also, the IC50 was 55 µM in assay [4] and over 100 µM in assay [5].

With `CC(C)(C)c1ccc(-c2c(C(N)=O)c3c(N)ncnc3n2[C@H]2O[C@@H](CO)[C@@H](O)[C@@H]2O)cc1`, the IC50 result in assay [1] and in assay [2] was “Not Active” each time.

With `N#Cc1c(-c2cccs2)n([C@H]2O[C@@H](CO)[C@@H](O)[C@@H]2O)c2ncnc(N)c12`, the Activity was found to be 96.3% with HeLa [3], 3.7% in the assay on HeLa [6], 0.13% with HeLa [7] and 99.87% with HeLa [8]. The IC50 in assay [4] is 4.6 µM; in assay [5] it was over 100 µM.

Take `N#Cc1c(Br)n([C@H]2O[C@@H](CO)[C@@H](O)[C@@H]2O)c2ncnc(N)c12`: the IC50 result in assay [1] and in assay [2] was “Not Active” throughout.

As for `NC(=O)c1c(-c2cccc(Br)c2)n([C@H]2O[C@@H](CO)[C@@H](O)[C@@H]2O)c2ncnc(N)c12`, the IC50 result in assay [1] and in assay [2] was “Not Active” in each case.

On to `NC(=O)c1c(-c2ccc[nH]2)n([C@H]2O[C@@H](CO)[C@@H](O)[C@@H]2O)c2ncnc(N)c12`, for which the IC50 result in assay [1] and in assay [2] was “Not Active” throughout.

For `CC(C)(C)c1ccc(-c2c(C#N)c3c(N)ncnc3n2[C@H]2O[C@@H](CO)[C@@H](O)[C@@H]2O)cc1`, the half-maximal inhibitory concentration (IC50) entry in assay [1] and in assay [2] was “Not Active” in each case.

As for `NC(=O)c1c(Br)n([C@H]2O[C@@H](CO)[C@@H](O)[C@@H]2O)c2ncnc(N)c12` [XYLOCYDINE], the IC50 amounted to 0.061 µM in assay [4] and 0.0014 µM in assay [5].

For `COc1cccc(-c2c(C#N)c3c(N)ncnc3n2[C@H]2O[C@@H](CO)[C@@H](O)[C@@H]2O)c1`, the 50% inhibitory concentration (IC50) entry in assay [1] and in assay [2] was “Not Active” throughout.

For the compound `COc1cccc(-c2c(C(N)=O)c3c(N)ncnc3n2[C@H]2O[C@@H](CO)[C@@H](O)[C@@H]2O)c1`, the IC50 result in assay [1] and in assay [2] was “Not Active” each time.

Values taken from ChEMBL document CHEMBL1921796, “Synthesis of 6-(het) ary Xylocydine analogues and evaluating their inhibitory activities of CDK1 and CDK2 in vitro” (Bioorg Med Chem, 2011).
